Data from ChEMBL document CHEMBL4261499, “Chiral disubstituted piperidinyl ureas: a class of dual diacylglycerol lipase-α and ABHD6 inhibitors” (Medchemcomm, 2017).

Assays:
[1] = molecular target: T1, Monoacylglycerol lipase ABHD6 (Mus musculus) (UniProt Q8R2Y0); assay: Inhibition of MB064 labelling of ABHD6 in mouse brain homogenates at 10 uM pretreated for 30 mins followed by MB064 addition and measured after 20 mins by activity based protein profiling assay relative to control; format: tissue-based
T1 sequence (whole entry): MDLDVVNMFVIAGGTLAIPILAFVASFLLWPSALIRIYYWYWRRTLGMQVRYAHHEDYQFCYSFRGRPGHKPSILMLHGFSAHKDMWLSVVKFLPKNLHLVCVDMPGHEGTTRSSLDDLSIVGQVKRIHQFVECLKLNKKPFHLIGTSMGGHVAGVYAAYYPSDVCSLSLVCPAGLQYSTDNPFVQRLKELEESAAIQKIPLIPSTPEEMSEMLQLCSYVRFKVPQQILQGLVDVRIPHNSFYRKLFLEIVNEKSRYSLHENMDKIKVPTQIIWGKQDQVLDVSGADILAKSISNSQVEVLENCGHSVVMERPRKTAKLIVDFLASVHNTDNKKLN
Summary of the method: (§1)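 Mouse brain membrane proteome preincubated 30 min with inhibitor (10 μM), then labelled with MB064 probe (0.25 μM, 20 min). Readout by gel-based competitive ABPP. Band intensities corrected for protein loading per lane from Coomassie staining. Means ± SEM, n = 3.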

[2] = molecular target: T2, Diacylglycerol lipase-alpha (Homo sapiens, UniProt Q9Y4D2); assay: Inhibition of recombinant human DAGLalpha expressed in HEK293 cells using PNP-butyrate as substrate pretreated for 20 to 30 mins followed by substrate addition measured every 60 secs for 20 mins by colorimetric method; format: cell-based
T2 sequence (Q9Y4D2 whole entry): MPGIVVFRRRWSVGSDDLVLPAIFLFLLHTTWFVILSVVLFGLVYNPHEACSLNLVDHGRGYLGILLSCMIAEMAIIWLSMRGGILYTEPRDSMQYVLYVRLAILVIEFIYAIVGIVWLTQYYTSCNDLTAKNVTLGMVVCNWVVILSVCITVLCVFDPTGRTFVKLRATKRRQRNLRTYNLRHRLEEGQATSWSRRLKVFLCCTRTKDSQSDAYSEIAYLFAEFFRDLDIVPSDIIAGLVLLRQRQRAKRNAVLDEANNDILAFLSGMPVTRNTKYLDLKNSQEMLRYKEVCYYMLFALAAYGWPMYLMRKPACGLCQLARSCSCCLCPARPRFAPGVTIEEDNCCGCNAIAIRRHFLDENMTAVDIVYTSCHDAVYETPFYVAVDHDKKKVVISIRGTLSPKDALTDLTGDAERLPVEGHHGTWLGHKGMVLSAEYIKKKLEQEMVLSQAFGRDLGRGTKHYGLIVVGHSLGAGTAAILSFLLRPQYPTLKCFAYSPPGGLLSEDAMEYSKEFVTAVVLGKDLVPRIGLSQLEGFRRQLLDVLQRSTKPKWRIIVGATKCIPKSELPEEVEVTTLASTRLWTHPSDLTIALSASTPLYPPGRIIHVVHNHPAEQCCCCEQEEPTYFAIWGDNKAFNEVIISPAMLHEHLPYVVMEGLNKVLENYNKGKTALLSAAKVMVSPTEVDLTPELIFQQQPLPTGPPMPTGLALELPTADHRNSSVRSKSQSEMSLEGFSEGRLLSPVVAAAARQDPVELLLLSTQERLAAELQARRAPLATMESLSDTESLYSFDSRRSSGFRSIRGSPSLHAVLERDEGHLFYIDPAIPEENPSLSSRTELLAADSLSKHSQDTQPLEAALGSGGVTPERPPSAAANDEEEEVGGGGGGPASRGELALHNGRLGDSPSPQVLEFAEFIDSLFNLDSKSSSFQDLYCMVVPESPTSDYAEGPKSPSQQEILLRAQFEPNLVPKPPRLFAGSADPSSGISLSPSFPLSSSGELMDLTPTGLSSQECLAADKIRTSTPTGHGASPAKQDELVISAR
Summary of the method: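 Membrane fraction from HEK293T cells transiently transfected with human DAGLα (PEI transfection, harvested at 72 h). Membranes used at 0.05 μg μL-1 final protein in 50 mM HEPES pH 7.2. Colorimetric readout of para-nitrophenylbutyrate hydrolysis. pIC50 ± SEM.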

[3] = molecular target: T3, Monoacylglycerol lipase ABHD6 (Homo sapiens, UniProt Q9BV23); assay: Inhibition of recombinant human ABHD6 expressed in HEK293 cells by AmplifuTM red dye based fluorescence assay; format: cell-based
T3 sequence (Q9BV23 whole entry): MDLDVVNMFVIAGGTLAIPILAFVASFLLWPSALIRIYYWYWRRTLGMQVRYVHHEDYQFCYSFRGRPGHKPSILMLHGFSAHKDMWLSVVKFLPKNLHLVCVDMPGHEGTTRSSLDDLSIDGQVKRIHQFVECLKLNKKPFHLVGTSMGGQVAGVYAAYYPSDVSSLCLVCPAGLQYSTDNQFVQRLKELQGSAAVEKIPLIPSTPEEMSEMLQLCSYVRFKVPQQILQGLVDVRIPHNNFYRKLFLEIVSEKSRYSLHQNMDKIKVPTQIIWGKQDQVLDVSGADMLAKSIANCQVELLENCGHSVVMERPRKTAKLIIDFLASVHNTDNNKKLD
Summary of the method: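 Membranes from transiently transfected HEK293T cells expressing human ABHD6, 40 μg mL-1 final protein. Real-time coupled fluorescence assay with natural substrate 2-AG (25 μM). Glycerol released is detected via glycerol kinase, glycerol-3-phosphate oxidase and HRP (0.2 U mL-1 each), 0.125 mM ATP and 10 μM Amplifu Red. Assay contains 5% DMSO and 0.5% acetonitrile. pIC50 ± SEM.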

[4] = molecular target: T4, Diacylglycerol lipase-alpha (Mus musculus) (UniProt Q6WQJ1); assay: Inhibition of MB064 labelling of DAGLalpha in mouse brain homogenates at 10 uM pretreated for 30 mins followed by MB064 addition and measured after 20 mins by activity based protein profiling assay relative to control; format: tissue-based; summary of the method: as §1
T4 sequence (whole entry): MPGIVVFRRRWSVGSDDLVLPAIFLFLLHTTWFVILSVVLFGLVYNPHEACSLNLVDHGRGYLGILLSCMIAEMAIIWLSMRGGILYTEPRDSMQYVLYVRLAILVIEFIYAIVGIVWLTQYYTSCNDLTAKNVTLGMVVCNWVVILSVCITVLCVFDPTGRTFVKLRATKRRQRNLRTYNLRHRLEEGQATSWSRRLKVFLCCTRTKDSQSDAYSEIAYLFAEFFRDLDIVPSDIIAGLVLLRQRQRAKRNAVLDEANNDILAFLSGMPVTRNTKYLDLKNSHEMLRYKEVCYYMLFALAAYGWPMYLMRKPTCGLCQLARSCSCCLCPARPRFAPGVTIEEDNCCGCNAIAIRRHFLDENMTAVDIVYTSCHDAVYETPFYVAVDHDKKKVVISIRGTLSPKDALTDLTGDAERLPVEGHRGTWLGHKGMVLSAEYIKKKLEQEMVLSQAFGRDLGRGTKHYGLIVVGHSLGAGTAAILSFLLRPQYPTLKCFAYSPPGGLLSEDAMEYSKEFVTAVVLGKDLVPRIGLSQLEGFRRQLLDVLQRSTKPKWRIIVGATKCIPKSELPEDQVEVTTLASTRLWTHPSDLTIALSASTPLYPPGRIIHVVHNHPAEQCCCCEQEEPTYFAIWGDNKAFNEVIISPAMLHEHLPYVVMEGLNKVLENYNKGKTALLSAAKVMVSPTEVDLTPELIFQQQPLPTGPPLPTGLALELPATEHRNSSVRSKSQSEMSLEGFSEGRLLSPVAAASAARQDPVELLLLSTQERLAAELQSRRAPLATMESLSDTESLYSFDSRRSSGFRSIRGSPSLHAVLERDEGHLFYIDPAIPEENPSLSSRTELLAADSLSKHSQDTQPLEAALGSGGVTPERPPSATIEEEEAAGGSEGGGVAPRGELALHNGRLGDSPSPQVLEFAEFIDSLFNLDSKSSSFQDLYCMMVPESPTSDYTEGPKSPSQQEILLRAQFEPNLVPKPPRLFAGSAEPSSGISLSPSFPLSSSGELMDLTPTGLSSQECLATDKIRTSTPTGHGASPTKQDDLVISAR

Row | Compound | inhibition [1] | IC50 [2] | IC50 [3] | inhibition [4]
1 | O=C(N1C[C@H](O)C=C[C@@H]1Cc1ccccc1)n1cc(-c2ccc(-c3ccccc3)cc2)nn1 | 96% | 15.8 nM | 3.16 nM | 92%
2 | O=C(N1CCC=C[C@@H]1Cc1ccccc1)n1cc(-c2ccc(-c3ccccc3)cc2)nn1 | 96% | 0.794 nM | 2.51 nM | 99%
3 | O=C(N1CC=C[C@@H](O)[C@H]1COCc1ccccc1)n1cc(-c2ccc(-c3ccccc3)cc2)nn1 | 83% | > 10000 nM | 251 nM | 18%
4 | O=C(N1CCC=C[C@H]1Cc1ccccc1)n1cc(-c2ccc(-c3ccccc3)cc2)nn1 | 90% | 79.4 nM | 25.1 nM | 83%
5 | O=C(N1CCCC[C@@H]1Cc1ccccc1)n1cc(-c2ccc(-c3ccccc3)cc2)nn1 | 95% | – | – | 99%
6 | O=C(N1CCC=C[C@@H]1COCc1ccccc1)n1cnc(-c2ccc(-c3ccccc3)cc2)n1 | – | > 10000 nM | > 10000 nM | 0%

Other lines, results leading:

Row | inhibition [1] | IC50 [2] | IC50 [3] | inhibition [4] | Compound
7 | 84% | 1260 nM | 100 nM | 30% | O=C(N1CCC=C[C@H]1COCc1ccccc1)n1cc(-c2ccc(-c3ccccc3)cc2)nn1
8 | 50% | > 10000 nM | 316 nM | 5% | O=C(N1C[C@H](O)C=C[C@H]1COCc1ccccc1)n1cc(-c2ccc(-c3ccccc3)cc2)nn1
9 | 95% | 25.1 nM | 5.01 nM | 87% | O=C(N1C[C@H](O)C=C[C@@H]1COCc1ccccc1)n1cc(-c2ccc(-c3ccccc3)cc2)nn1
10 | -3% | > 10000 nM | > 10000 nM | -3% | O=C(N1CCC=C[C@@H]1COCc1ccccc1)n1ccc(-c2ccc(Br)cc2)n1
11 | – | > 10000 nM | > 10000 nM | – | O=C(Oc1ccc([N+](=O)[O-])cc1)N1CCC=C[C@@H]1COCc1ccccc1
12 | – | > 10000 nM | > 10000 nM | – | O=C(N1CCC=C[C@@H]1COCc1ccccc1)n1cnc(-c2ccc(-c3ccccc3)cc2)c1
13 | – | > 10000 nM | > 10000 nM | -9% | O=C(N1CCC=C[C@@H]1COCc1ccccc1)n1cnc(-c2ccc(Br)cc2)c1
14 | -3% | > 10000 nM | > 10000 nM | – | O=C(N1CCC=C[C@@H]1COCc1ccccc1)n1ccc(-c2ccc(-c3ccccc3)cc2)n1
15 | 18% | > 10000 nM | 794 nM | 6% | O=C(N1CC=C[C@@H](O)[C@@H]1COCc1ccccc1)n1cc(-c2ccc(-c3ccccc3)cc2)nn1
